Values after ≈ are worked out from the molar mass of the structure shown. Where two headings read alike, the source gives them in different places.
How the values were obtained:
[1] = type: in vivo; conditions: human, serum, po, 300 mg, 300 mg single oral dose of allopurinol; for Cmax / Vd/F / AUC(0-t): mean ± SE; for Tmax: median (range); for Vd/F: V/F (apparent volume of distribution)
[2] = system: serum uric acid (SUA); conditions: cited from earlier work
[3] = system: BCRP; conditions: cited from earlier work
[4] = Tolerability in the clinical study; type: in vivo, human; conditions: 19 healthy volunteers who completed the study; 300 mg oral allopurinol
In short: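 Healthy adults aged 18–50 were screened by medical-history questionnaire. Exclusions were HLA‑B*58:01 carriers, interacting medications, liver enzymes or creatinine >1.5× normal range, and abnormal platelet or white-cell counts. […] In one protocol they continued 300 mg once daily, with a final dose on day 6. In the other they received a single dose only.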

[5] = system: serum uric acid (SUA); type: in vivo, human
[6] = Population PK model of oxypurinol; type: in vivo, human; conditions: for Kfm (formation rate constant): final PK model

Cmax ([1]; genotype (0) CC, n=9)	Cmax ([1]; genotype (1) CA, n=7)	Cmax ([1]; genotype (2) AA, n=3)	Tmax ([1]; genotype (0) CC)	Tmax ([1]; genotype (1) CA)	Tmax ([1]; genotype (2) AA)	Vd/F ([1]; genotype (0) CC)	Vd/F ([1]; genotype (1) CA)	Vd/F ([1]; genotype (2) AA)	Compound	BCRP substrate [3]	other results
1370 ± 130 ng/mL	1930 ± 617 ng/mL	1550 ± 453 ng/mL	1.5 h	1 h	2 h	149 ± 17 L	160 ± 22.3 L	148 ± 40.9 L	Oc1ncnc2[nH]ncc12 [Allopurinol, allopurinol]	substrates of BCRP	patients reaching an acceptable treatment end point [2]: 21%; tolerability [4]: well‐tolerated
5930 ± 409 ng/mL	6440 ± 592 ng/mL	6380 ± 1350 ng/mL	4 h	4 h	6 h	49.9 ± 4.53 L	61.9 ± 9.58 L	56.6 ± 11.6 L	O=c1[nH]c(=O)c2c[nH]nc2[nH]1 [Oxypurinol, oxypurinol]	substrates of BCRP	AUC(0-t) ([1]; AUC0–24, genotype (0) CC): 93900 ± 8070 ng·h/mL; AUC(0-t) ([1]; AUC0–24, genotype (1) CA): 93400 ± 9990 ng·h/mL; AUC(0-t) ([1]; AUC0–24, genotype (2) AA): 105000 ± 20600 ng·h/mL; EC50 ([5]; Homo sapiens, read-out: C50 (concentration needed to achieve 50% effect)): 2.59 µg/mL (≈ 17 µM); Emax (maximum effect) ([5]; final PK/PD model, effect on SUA, RSE not given): 1; θgender(female), covariate effect on V/Fm ([6]; V/Fm=θV/Fm×(1+θgender), estimate (%RSE) [95% CI]): θgender(female) = −0.248 (35.7) [−0.395, −0.067]; Kfm (formation rate constant) ([6]; BSV in parentheses in the text): 0.771 h⁻¹; Kfm (formation rate constant) ([6]; estimate (%RSE) [95% CI]): 0.771 (17.8) [0.535, 1.06] 1/h; lower V/Fm in women compared with men ([6]; final PK/PD model, gender covariate): 24.8%; Vd/F ([6]; male, human, plasma, oral, 300 mg): 57 L
